Source: ChEMBL document CHEMBL1156108, “Synthesis and biological evaluation of p38alpha kinase-targeting dialkynylimidazoles” (Bioorg Med Chem Lett, 2009)
Values belong to the compound of their own block, whether it stands above or below them.

How the values were obtained:
[1] = biological target: MAP kinase-activated protein kinase 2 (Homo sapiens) (UniProt P49137); assay: Inhibition of human MAPKAPK2 at 20 uM by FRET assay
[2] = biological target: Proto-oncogene tyrosine-protein kinase receptor Ret (Homo sapiens) (UniProt P07949); assay: Inhibition of human RET at 20 uM by FRET assay
[3] = biological target: T1, Mitogen-activated protein kinase kinase kinase kinase 4 (Homo sapiens, UniProt O95819); assay: Inhibition of human MAP4K4 at 20 uM by FRET assay
[4] = biological target: Receptor tyrosine-protein kinase erbB-2 (Homo sapiens) (UniProt P04626); assay: Inhibition of human ERBB2 at 20 uM by FRET assay
[5] = biological target: T2, Mitogen-activated protein kinase 14 (Homo sapiens, UniProt Q16539); assay: Inhibition of p38alpha by FRET assay
[6] = biological target: Serine/threonine-protein kinase PAK 4 (Homo sapiens) (UniProt O96013); assay: Inhibition of human PAK4 at 20 uM by FRET assay
[7] = biological target: Casein kinase I isoform gamma-2 (Homo sapiens) (UniProt P78368); assay: Inhibition of human CK1gamma2 at 20 uM by FRET assay
[8] = biological target: Casein kinase II subunit alpha (Homo sapiens) (UniProt P68400); assay: Inhibition of human CK2alpha1 at 20 uM by FRET assay
[9] = biological target: T1, Mitogen-activated protein kinase kinase kinase kinase 4; assay: Inhibition of human MAP4K4 by FRET assay
[10] = biological target: Tyrosine-protein kinase Lck (Homo sapiens) (UniProt P06239); assay: Inhibition of human LCK at 20 uM by FRET assay
[11] = biological target: Receptor-type tyrosine-protein kinase FLT3 (Homo sapiens) (UniProt P36888); assay: Inhibition of human FLT3 at 20 uM by FRET assay
[12] = biological target: Cyclin-dependent kinase 1/cyclin B (Homo sapiens) (UniProt P06493+P14635+Q8WWL7+O95067); assay: Inhibition of human CDK1/cyclin B at 20 uM by FRET assay; assay type: protein-complex assay
[13] = biological target: Aurora kinase A (Homo sapiens) (UniProt O14965); assay: Inhibition of human Aurora A at 20 uM by FRET assay
[14] = biological target: Proto-oncogene tyrosine-protein kinase Src (Homo sapiens) (UniProt P12931); assay: Inhibition of human SRC at 20 uM by FRET assay
[15] = biological target: Serine/threonine-protein kinase Chk1 (Homo sapiens) (UniProt O14757); assay: Inhibition of human CHK1 at 20 uM by FRET assay
[16] = Selectivity ratio for IC50 of p38alpha to IC50 of p38beta
[17] = biological target: Tyrosine-protein kinase ABL1 (Homo sapiens) (UniProt P00519); assay: Inhibition of human ABL1 at 20 uM by FRET assay
[18] = biological target: Serine/threonine-protein kinase mTOR (Homo sapiens) (UniProt P42345); assay: Inhibition of human FRAP1 at 20 uM by FRET assay
[19] = biological target: Interleukin-1 receptor-associated kinase 4 (Homo sapiens) (UniProt Q9NWZ3); assay: Inhibition of human IRAK4 at 20 uM by FRET assay
[20] = biological target: RAF proto-oncogene serine/threonine-protein kinase (Homo sapiens) (UniProt P04049); assay: Inhibition of human RAF1 at 20 uM by FRET assay
CYP2D6 = CYP2D6 (Homo sapiens, UniProt P10635); assay: Inhibition of CYP2D6 at 10 uM; assay type: ADME
[21] = biological target: Mitogen-activated protein kinase 12 (Homo sapiens) (UniProt P53778); assay: Inhibition of human p38-gamma at 20 uM by FRET assay
[22] = biological target: Glycogen synthase kinase-3 beta (Homo sapiens) (UniProt P49841); assay: Inhibition of human GSK3-beta at 20 uM by FRET assay
[23] = biological target: Hepatocyte growth factor receptor (Homo sapiens) (UniProt P08581); assay: Inhibition of human MET at 20 uM by FRET assay
[24] = biological target: Ribosomal protein S6 kinase beta-1 (Homo sapiens) (UniProt P23443); assay: Inhibition of human p70S6K at 20 uM by FRET assay
Method in brief: (§1)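 Single-point screen at one fixed concentration, run across a panel of 53 additional human kinases, which includes this enzyme.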

[25] = biological target: Tyrosine-protein kinase SYK (Homo sapiens) (UniProt P43405); assay: Inhibition of human SYK at 20 uM by FRET assay
[26] = biological target: Insulin-like growth factor 1 receptor (Homo sapiens) (UniProt P08069); assay: Inhibition of human IGF1R at 20 uM by FRET assay
[27] = biological target: Dual specificity mitogen-activated protein kinase kinase 1 (Homo sapiens) (UniProt Q02750); assay: Inhibition of human MEK1 at 20 uM by FRET assay
[28] = biological target: Angiopoietin-1 receptor (Homo sapiens) (UniProt Q02763); assay: Inhibition of human TEK at 20 uM by FRET assay
[29] = biological target: Mitogen-activated protein kinase 13 (Homo sapiens) (UniProt O15264); assay: Inhibition of human p38delta at 20 uM by FRET assay; method in brief: as §1
[30] = biological target: Ephrin type-A receptor 2 (Homo sapiens) (UniProt P29317); assay: Inhibition of human EPHA2 at 20 uM by FRET assay
[31] = biological target: Tyrosine-protein kinase JAK3 (Homo sapiens) (UniProt P52333); assay: Inhibition of human JAK3 at 20 uM by FRET assay
[32] = biological target: Vascular endothelial growth factor receptor 2 (Homo sapiens) (UniProt P35968); assay: Inhibition of human KDR at 20 uM by FRET assay
[33] = biological target: Tyrosine-protein kinase BTK (Homo sapiens) (UniProt Q06187); assay: Inhibition of human BTK at 20 uM by FRET assay
[34] = biological target: Ribosomal protein S6 kinase alpha-3 (Homo sapiens) (UniProt P51812); assay: Inhibition of human RPS6KA3 at 20 uM by FRET assay
[35] = biological target: Serine/threonine-protein kinase MARK2 (Homo sapiens) (UniProt Q7KZI7); assay: Inhibition of human MARK2 at 20 uM by FRET assay
[36] = biological target: cAMP-dependent protein kinase catalytic subunit alpha (Homo sapiens) (UniProt P17612); assay: Inhibition of human PRKACA at 20 uM by FRET assay
[37] = biological target: Epidermal growth factor receptor (Homo sapiens) (UniProt P00533); assay: Inhibition of human EGFR at 20 uM by FRET assay
[38] = biological target: Inhibitor of nuclear factor kappa-B kinase subunit beta (Homo sapiens) (UniProt O14920); assay: Inhibition of human IKK-beta at 20 uM by FRET assay
[39] = biological target: Mast/stem cell growth factor receptor Kit (Homo sapiens) (UniProt P10721); assay: Inhibition of human KIT at 20 uM by FRET assay
[40] = biological target: Serine/threonine-protein kinase PLK1 (Homo sapiens) (UniProt P53350); assay: Inhibition of human PLK1 at 20 uM by FRET assay
[41] = biological target: Platelet-derived growth factor receptor beta (Homo sapiens) (UniProt P09619); assay: Inhibition of human PDGFRbeta at 20 uM by FRET assay
[42] = biological target: RAC-alpha serine/threonine-protein kinase (Homo sapiens) (UniProt P31749); assay: Inhibition of human AKT1 at 20 uM by FRET assay
[43] = biological target: Rho-associated protein kinase 1 (Homo sapiens) (UniProt Q13464); assay: Inhibition of human ROCK1 at 20 uM by FRET assay
[44] = biological target: Protein kinase C beta type (Homo sapiens) (UniProt P05771); assay: Inhibition of human PKCbeta1 at 20 uM by FRET assay
[45] = biological target: Fibroblast growth factor receptor 1 (Homo sapiens) (UniProt P11362); assay: Inhibition of human FGFR1 at 20 uM by FRET assay
[46] = biological target: Mitogen-activated protein kinase 1 (Homo sapiens) (UniProt P28482); assay: Inhibition of human ERK2 at 20 uM by FRET assay
[47] = biological target: Mitogen-activated protein kinase 9 (Homo sapiens) (UniProt P45984); assay: Inhibition of human JNK2 at 20 uM by FRET assay
[48] = biological target: Serine/threonine-protein kinase pim-1 (Homo sapiens) (UniProt P11309); assay: Inhibition of human PIM1 at 20 uM by FRET assay
[49] = biological target: Dual specificity tyrosine-phosphorylation-regulated kinase 3 (Homo sapiens) (UniProt O43781); assay: Inhibition of human DYRK3 at 20 uM by FRET assay
[50] = biological target: Activin receptor type-1B (Homo sapiens) (UniProt P36896); assay: Inhibition of human ALK4 at 20 uM by FRET assay
[51] = biological target: Mitogen-activated protein kinase 8 (Homo sapiens) (UniProt P45983); assay: Inhibition of human JNK1 at 20 uM by FRET assay
[52] = biological target: Mitogen-activated protein kinase 11 (Homo sapiens, UniProt Q15759); assay: Inhibition of p38beta by FRET assay
[53] = biological target: Insulin receptor (Homo sapiens) (UniProt P06213); assay: Inhibition of human INSR at 20 uM by FRET assay
[54] = biological target: High affinity nerve growth factor receptor (Homo sapiens) (UniProt P04629); assay: Inhibition of human NTRK1 at 20 uM by FRET assay
[55] = biological target: Serine/threonine-protein kinase Nek1 (Homo sapiens) (UniProt Q96PY6); assay: Inhibition of human NEK1 at 20 uM by FRET assay
[56] = biological target: T2, Mitogen-activated protein kinase 14; assay: Inhibition of p38alpha at 10 uM by FRET assay
Method in brief: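 Single-concentration screen against p38α, read at a fixed 60 min time-point. Reported as percent inhibition from tests run in duplicate.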

T2 sequence (Q16539 whole entry): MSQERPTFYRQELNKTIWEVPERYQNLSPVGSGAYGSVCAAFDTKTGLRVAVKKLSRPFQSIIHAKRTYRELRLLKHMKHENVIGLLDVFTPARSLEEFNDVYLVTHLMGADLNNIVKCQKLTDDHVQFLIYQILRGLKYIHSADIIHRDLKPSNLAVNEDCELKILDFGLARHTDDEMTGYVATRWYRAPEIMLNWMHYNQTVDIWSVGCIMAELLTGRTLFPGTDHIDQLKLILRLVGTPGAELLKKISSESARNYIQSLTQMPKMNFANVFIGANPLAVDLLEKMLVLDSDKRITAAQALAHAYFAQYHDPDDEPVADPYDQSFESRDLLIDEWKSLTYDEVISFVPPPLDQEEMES
Chain of CYP2D6 (P10635 whole entry): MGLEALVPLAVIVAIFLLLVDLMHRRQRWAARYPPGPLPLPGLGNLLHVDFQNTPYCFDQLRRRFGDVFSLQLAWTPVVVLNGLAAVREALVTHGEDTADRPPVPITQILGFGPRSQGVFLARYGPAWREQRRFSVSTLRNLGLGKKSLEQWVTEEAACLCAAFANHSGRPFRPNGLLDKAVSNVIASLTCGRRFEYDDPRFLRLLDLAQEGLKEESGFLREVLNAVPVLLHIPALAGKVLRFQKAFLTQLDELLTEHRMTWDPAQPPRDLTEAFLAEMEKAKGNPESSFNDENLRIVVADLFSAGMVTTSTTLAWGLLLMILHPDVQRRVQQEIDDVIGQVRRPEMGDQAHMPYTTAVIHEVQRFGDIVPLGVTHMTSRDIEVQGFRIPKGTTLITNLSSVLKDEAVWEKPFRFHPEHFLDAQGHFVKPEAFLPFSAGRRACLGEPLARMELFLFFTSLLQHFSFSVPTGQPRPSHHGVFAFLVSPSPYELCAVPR
Chain of Hepatocyte growth factor receptor (Homo sapiens) (P08581 whole entry): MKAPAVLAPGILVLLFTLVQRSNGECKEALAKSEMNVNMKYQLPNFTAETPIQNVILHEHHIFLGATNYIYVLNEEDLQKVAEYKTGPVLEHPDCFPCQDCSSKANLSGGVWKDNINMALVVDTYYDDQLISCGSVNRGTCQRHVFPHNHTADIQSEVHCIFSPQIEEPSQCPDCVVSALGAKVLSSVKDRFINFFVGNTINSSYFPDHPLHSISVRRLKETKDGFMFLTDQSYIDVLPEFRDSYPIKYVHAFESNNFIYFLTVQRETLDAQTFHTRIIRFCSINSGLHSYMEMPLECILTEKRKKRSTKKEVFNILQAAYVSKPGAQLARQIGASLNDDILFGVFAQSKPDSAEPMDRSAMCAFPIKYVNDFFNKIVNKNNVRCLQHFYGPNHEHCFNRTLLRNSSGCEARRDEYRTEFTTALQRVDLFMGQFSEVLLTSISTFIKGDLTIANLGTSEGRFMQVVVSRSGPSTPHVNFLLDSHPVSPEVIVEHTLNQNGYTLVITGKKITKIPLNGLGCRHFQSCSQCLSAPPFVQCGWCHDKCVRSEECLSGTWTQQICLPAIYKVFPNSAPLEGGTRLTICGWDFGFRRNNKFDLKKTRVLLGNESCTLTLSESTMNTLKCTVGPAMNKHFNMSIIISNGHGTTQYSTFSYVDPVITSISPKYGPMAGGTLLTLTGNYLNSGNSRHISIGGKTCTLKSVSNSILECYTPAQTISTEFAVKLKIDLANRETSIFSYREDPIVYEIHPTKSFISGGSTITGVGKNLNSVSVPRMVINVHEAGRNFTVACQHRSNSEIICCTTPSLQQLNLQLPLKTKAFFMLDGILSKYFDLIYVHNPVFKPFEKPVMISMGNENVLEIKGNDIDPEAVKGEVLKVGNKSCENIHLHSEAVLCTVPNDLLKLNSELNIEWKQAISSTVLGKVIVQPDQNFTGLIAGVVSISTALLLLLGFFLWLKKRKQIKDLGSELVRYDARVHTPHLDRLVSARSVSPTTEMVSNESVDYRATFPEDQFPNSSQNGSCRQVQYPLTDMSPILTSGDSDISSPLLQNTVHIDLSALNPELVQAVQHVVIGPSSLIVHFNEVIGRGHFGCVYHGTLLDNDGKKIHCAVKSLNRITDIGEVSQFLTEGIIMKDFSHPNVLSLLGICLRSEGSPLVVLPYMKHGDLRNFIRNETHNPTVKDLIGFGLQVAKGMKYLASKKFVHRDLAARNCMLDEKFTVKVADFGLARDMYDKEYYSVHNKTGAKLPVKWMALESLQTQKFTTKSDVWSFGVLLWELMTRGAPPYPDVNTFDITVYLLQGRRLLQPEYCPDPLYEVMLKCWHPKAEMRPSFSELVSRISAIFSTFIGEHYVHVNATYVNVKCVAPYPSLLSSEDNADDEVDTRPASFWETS
Chain of Serine/threonine-protein kinase Chk1 (Homo sapiens) (O14757 whole entry): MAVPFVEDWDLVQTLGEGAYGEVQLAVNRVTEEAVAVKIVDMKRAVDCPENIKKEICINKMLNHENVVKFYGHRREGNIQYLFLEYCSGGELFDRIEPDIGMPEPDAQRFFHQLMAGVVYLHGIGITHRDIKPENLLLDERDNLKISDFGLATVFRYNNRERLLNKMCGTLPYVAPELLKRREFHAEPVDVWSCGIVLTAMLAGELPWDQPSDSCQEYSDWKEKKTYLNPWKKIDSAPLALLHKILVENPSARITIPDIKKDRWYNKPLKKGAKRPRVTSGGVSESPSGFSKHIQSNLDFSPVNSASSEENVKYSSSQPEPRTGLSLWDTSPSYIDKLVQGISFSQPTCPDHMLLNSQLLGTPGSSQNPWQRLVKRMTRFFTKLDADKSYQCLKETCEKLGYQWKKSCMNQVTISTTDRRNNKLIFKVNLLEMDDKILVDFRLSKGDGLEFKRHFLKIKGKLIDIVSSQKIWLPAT
Chain of Ribosomal protein S6 kinase alpha-3 (Homo sapiens) (P51812 whole entry): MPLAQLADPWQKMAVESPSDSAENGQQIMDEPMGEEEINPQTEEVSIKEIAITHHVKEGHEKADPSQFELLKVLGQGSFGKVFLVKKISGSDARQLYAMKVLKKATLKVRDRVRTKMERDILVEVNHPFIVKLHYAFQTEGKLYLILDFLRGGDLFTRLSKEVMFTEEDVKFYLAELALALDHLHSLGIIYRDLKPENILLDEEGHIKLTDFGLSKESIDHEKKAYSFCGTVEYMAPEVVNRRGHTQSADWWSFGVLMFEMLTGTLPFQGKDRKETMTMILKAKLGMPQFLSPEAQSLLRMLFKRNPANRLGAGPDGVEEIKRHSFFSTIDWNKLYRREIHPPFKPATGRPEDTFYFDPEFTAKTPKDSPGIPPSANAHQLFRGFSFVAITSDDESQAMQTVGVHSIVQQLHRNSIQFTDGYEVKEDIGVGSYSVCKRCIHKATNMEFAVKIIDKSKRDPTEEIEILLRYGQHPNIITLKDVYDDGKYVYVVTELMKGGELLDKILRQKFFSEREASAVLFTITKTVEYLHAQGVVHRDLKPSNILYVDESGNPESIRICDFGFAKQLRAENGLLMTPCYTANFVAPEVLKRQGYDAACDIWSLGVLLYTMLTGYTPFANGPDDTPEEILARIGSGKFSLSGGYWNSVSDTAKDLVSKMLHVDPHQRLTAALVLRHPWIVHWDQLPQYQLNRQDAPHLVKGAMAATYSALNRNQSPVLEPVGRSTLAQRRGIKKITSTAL
Chain of Serine/threonine-protein kinase Nek1 (Homo sapiens) (Q96PY6 whole entry): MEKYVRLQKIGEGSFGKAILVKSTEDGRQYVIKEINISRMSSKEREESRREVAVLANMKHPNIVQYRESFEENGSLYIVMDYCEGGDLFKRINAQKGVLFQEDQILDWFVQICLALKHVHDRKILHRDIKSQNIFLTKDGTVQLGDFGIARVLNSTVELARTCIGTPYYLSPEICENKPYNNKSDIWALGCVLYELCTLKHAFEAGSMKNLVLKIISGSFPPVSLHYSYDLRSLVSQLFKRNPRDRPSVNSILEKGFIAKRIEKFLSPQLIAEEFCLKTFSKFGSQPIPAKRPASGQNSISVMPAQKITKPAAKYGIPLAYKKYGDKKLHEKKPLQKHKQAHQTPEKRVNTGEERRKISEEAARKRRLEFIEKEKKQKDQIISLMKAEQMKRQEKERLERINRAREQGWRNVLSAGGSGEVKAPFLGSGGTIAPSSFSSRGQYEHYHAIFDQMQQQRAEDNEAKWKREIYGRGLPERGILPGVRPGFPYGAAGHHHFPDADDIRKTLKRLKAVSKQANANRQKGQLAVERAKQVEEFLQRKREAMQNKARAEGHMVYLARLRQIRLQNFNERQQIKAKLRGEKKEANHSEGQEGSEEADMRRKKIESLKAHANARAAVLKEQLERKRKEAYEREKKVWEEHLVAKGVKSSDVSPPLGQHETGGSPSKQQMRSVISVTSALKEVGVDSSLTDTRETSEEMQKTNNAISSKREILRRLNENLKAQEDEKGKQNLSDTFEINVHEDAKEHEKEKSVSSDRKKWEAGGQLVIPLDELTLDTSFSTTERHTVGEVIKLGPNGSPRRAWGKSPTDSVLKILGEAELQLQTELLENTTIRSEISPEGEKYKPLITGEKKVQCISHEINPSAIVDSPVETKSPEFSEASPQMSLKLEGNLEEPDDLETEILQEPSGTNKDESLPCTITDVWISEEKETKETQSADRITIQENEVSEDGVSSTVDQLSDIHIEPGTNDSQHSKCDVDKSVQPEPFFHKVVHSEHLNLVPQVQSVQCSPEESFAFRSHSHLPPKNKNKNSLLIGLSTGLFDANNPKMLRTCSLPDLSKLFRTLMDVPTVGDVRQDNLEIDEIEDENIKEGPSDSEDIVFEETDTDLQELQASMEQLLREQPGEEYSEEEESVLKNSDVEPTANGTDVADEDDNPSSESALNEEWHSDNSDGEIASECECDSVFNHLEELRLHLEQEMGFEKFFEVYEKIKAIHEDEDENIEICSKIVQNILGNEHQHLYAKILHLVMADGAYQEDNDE
Chain of Serine/threonine-protein kinase pim-1 (Homo sapiens) (P11309 whole entry, looked up): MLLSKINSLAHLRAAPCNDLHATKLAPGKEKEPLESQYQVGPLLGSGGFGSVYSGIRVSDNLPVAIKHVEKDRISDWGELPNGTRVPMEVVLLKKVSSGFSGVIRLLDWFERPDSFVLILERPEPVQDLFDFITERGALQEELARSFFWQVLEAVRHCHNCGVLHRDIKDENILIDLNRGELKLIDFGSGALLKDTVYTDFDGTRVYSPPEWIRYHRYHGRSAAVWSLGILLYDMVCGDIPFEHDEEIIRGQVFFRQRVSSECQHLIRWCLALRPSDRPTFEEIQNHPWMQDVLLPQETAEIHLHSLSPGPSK

inhibition [1]: 3%
inhibition [2]: 21%
inhibition [3]: 92%
inhibition [4]: 41%
IC50 [5]: 0.2 µM
inhibition [6]: 8%
inhibition [7]: 36%
inhibition [8]: 3%
IC50 [9]: 4.2 µM
inhibition [10]: 48%
inhibition [11]: 17%
inhibition [12]: 3%
inhibition [13]: 7%
inhibition [14]: 27%
inhibition [15]: 5%
Ratio IC50 [16]: > 25
inhibition [17]: 15%
inhibition [18]: 6%
inhibition [19]: 1%
inhibition [20]: 82%
inhibition at 10 µM (CYP2D6): 4%
inhibition [21]: 14%
inhibition [22]: 44%
inhibition [23]: 11%
inhibition [24]: 7%
inhibition [25]: 3%
inhibition [26]: -1%
inhibition [27]: 10%
inhibition [28]: 5%
inhibition [29]: 12%
inhibition [30]: 23%
inhibition [31]: 4%
inhibition [32]: 36%
inhibition [33]: 9%
inhibition [34]: 0%
inhibition [35]: 14%
inhibition [36]: 50%
inhibition [37]: 84%
inhibition [38]: 5%
inhibition [39]: 5%
inhibition [40]: 7%
inhibition [41]: 10%
inhibition [42]: 29%
inhibition [43]: 15%
inhibition [44]: 80%
inhibition [45]: 8%
inhibition [46]: 6%
inhibition [47]: 88%
inhibition [48]: 3%
inhibition [49]: 8%
inhibition [50]: 72%
inhibition [51]: 21%
IC50 [52]: 5.4 µM
inhibition [53]: 7%
inhibition [54]: 1%
inhibition [55]: 11%
inhibition [56]: 100%
Structure (SMILES): C#Cn1c(C#CCCO)nc(-c2ccc(F)cc2)c1-c1ccncc1

inhibition [56]: 28%
Structure (SMILES): C#Cc1nc(-c2ccc(F)cc2)c(-c2ccncc2)n1C#Cc1ccccc1

inhibition [56]: 53%
Structure (SMILES): OCCC#Cc1nc(-c2ccncc2)c(-c2ccc(F)cc2)n1C#Cc1ccccc1

inhibition [56]: 19%
Structure (SMILES): C#Cc1nc(-c2ccncc2)c(-c2ccc(F)cc2)n1C#Cc1ccccc1

inhibition [56]: 83%
Structure (SMILES): OCC#Cc1nc(-c2ccc(F)cc2)c(-c2ccncc2)n1C#Cc1ccccc1

IC50 [5]: 0.37 µM
Structure (SMILES): OCCc1cc(Cl)n2c(-c3ccncc3)c(-c3ccc(F)cc3)nc2c1

Structure (SMILES): C[S+]([O-])c1ccc(-c2nc(-c3ccncc3)c(-c3ccc(F)cc3)[nH]2)cc1 (stereo not given) [SB-203580]
inhibition at 10 µM (CYP2D6): 78%

inhibition [56]: 75%
Structure (SMILES): OCCC#Cc1nc(-c2ccc(F)cc2)c(-c2ccncc2)n1C#Cc1ccccc1

inhibition [56]: 63%
Structure (SMILES): OCC#Cc1nc(-c2ccncc2)c(-c2ccc(F)cc2)n1C#Cc1ccccc1
